A selection: hits, their analogues and other compounds. The true share with any hit is near 1.5%.
CXCR6 block: inhibitors of human CXCR6 receptor | O00574 | CHO-K1 PathHunter CXCR6 beta-arrestin, luminescence | inhibition, % at 20 µM | hit rate 0.36% among 360,000; in the data active means inhibition above about 34%, passing the limit was not always enough;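 further: antagonist mode with CXCL16 agonist at 10 nM final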
Target sequence (O00574 whole entry, looked up): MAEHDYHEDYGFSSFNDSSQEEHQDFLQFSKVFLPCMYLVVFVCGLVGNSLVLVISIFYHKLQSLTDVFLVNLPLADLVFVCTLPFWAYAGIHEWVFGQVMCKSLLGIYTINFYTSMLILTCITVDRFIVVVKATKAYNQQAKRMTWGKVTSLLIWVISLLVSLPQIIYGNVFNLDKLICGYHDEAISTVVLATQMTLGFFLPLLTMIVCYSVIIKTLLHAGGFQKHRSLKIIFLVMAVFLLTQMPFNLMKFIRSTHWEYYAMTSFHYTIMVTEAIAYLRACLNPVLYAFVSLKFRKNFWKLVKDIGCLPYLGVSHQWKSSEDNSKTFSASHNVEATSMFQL
EBI2 antag: blocks human EBI2 receptor beta-arrestin signaling; P32249; EBI2 beta-arrestin recruitment, luminescence, 7a,25-OHC stimulated; inhibition, % at 5 µM; hit rate 0.81% among 360,000; in the data active means inhibition above about 38%;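 further: enzyme fragment complementation signal reports receptor beta-arrestin coupling in cells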
APJ antag: antagonists of human APJ apelin receptor; hit rate 0.32% among 330,000; CHO-K1 APJ beta-arrestin complementation, luminescence; P35414; inhibition, % at 20 µM;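 active means inhibition above about 40% at 20 µM, limit read from the data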;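 further: cells challenged with 10 nM apelin-13 agonist together with compound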
Target sequence (P35414 whole entry, looked up): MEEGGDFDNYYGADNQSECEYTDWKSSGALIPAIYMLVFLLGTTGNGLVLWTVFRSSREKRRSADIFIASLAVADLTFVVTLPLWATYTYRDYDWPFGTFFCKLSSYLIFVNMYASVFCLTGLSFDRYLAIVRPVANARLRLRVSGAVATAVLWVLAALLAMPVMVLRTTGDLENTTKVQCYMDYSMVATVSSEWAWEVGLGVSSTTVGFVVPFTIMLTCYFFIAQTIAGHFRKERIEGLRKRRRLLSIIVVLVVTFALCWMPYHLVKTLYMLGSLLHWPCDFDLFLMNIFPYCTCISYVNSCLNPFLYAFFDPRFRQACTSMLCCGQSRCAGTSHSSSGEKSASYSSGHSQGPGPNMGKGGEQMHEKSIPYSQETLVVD
CCR6 antag: CCR6 (human) receptor antagonism. P51684. CHO-K1 CCR6 PathHunter beta-arrestin, luminescence, CCL20-stimulated. inhibition, % at 20 µM. hit rate 0.49% among 340,000;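 active means compounds whose inhibition of the agonist-driven luminescence signal at 20 µM reaches about 50%, limit read from the data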;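 further: cells stimulated with CCL20 at 14 nM final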
APJ agonist: APJ receptor agonism; CHO-K1 APJ PathHunter beta-arrestin, luminescence; 0% DMSO wells, 100% apelin; activation, % at 20 µM; hit rate 0.11% among 330,000;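 active means activation more than six SD over the plate average, tested at 20 µM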
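Assay system: engineered CHO-K1 APJ arrestin reporter cells; Amount: 1000 CHO-K1 reporter cells seeded per well; Dosing: one dose, 20 µM compound, 1% DMSO; Times: compound stimulation 90 min at 25 °C, detection 60 min; Measured by: luminescent beta-gal fragment complementation, chemiluminescent substrate; Read-out: APJ–arrestin association signal; Controls: DMSO vs Apelin-13 10 nM.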
EBI2 antag conf: EBI2 (human) antagonism, single concentration confirmation; shares compounds with EBI2 antag; EBI2 beta-arrestin luminescence, 7a,25-OHC antagonism; inhibition, % at 5 µM; hit rate 29% among 2,400; AID 651997;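 active means inhibition of at least 50%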
EBI2 agonist: counter-screen for EBI2 antagonists: EBI2 agonist activity | activation, % at 5 µM | shares compounds with EBI2 antag | EBI2-expressing cells, agonist mode, luminescence, 60 min; 0% vehicle, 100% 7α,25-dihydroxycholesterol control | 2,400 tested, under 10 active | AID 652000;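 active means activation of at least 50%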
bGal cs: counter-screen for EBI2 antagonists: E. coli beta-galactosidase inhibition; shares compounds with EBI2 antag; inhibition, % at 5 µM; AID 652176; hit rate 1% among 2,400; purified beta-galactosidase, luminescent Galacton Star, 15 min;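 active means replicate-average signal at least 3 plate SD below neutral wells, shown as high inhibition, flagging enzyme-inhibiting false positives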;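 further: higher means stronger loss of beta-gal luminescence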
Each line names hits and unclear results; the compound was inactive in the other large screens (follow-up assays come after a bar, where shown).

O=C1C=C(c2ccc(O)cc2)C[C@@H](c2ccc(Cl)cc2)C1	none
COc1ccc(NC(=O)N2CCCC(c3nc(-c4ccc(OC)cc4)no3)C2)cc1 (stereo unspecified)	EBI2 antag 58 | EBI2 antag conf inactive | EBI2 agonist inactive | bGal cs inactive
COc1ccccc1N1CCN(C(=O)c2cccs2)CC1	none
O=C(Nc1ccc2ccccc2c1)[C@@H]1C[C@H]1[C@@H](NP(=O)(c1ccccc1)c1ccccc1)c1ccccc1	EBI2 antag 59 | EBI2 antag conf inactive | EBI2 agonist inactive | bGal cs inactive
COCCOC(=O)c1c(NC(=O)CN2c3ccccc3CC2C)sc(C(N)=O)c1C (stereo unspecified)	EBI2 antag 65.4 | EBI2 antag conf inactive | EBI2 agonist inactive | bGal cs inactive
COc1ccc(OCC(=O)N2CCN(C(=O)c3cccc(F)c3)CC2)cc1	EBI2 antag 81 | EBI2 antag conf 61 | EBI2 agonist inactive | bGal cs inactive
CCOC(=O)C1(C)CCN1C(=O)c1ccccc1 (stereo unspecified)	none (no result: APJ antag, CCR6 antag, APJ agonist)
Cc1cccc(Oc2nc3ccccn3c(=O)c2/C=C(\C#N)C(=O)NC2CCS(=O)(=O)C2)c1 (stereo unspecified)	EBI2 antag 45 | EBI2 antag conf 53 | EBI2 agonist inactive | bGal cs inactive
O=C(CN1C(=O)NC2(CCOc3ccccc32)C1=O)NCc1ccccc1 (stereo unspecified)	none
COc1ccc(NC(=O)c2csc(Cc3ccccc3)n2)cc1	EBI2 antag 40.2 | EBI2 antag conf inactive | EBI2 agonist inactive | bGal cs inactive
CC(=O)/C=C1/SC(CC(=O)O)C(=O)N1c1ccccc1 (stereo unspecified)	none
O=[N+]([O-])C1=CC=C2C(=NC3(CCCCC3)N2O)C1=NC1CCCCC1	EBI2 antag 48 | EBI2 antag conf inactive | EBI2 agonist inactive | bGal cs inactive
Cc1cc2oc(=O)cc(CN3CCN(c4ccccc4)CC3)c2cc1Cl	none (no result: APJ antag, CCR6 antag, APJ agonist)
O=c1c2oc3ccccc3c2ncn1Cc1cccc(Cl)c1	EBI2 antag 48 | EBI2 antag conf inactive | EBI2 agonist inactive | bGal cs inactive
Cc1cc(C2(c3ccc(O)c(C)c3)C(=O)Nc3ccccc32)ccc1O	EBI2 antag 67 | EBI2 antag conf inactive | EBI2 agonist inactive | bGal cs inactive
Cc1ccc(SCC2(O)CCN(S(=O)(=O)c3ccc(Cl)cc3)CC2)cc1	none
COc1cc(/C=C(\C#N)C(=O)NCc2ccccc2)ccc1OCc1ccc(C(=O)O)cc1	none
COc1ccc(Nc2nc(N3CCCC3)c3ccccc3n2)cc1	none
COC1OC(COCc2ccccc2)C(N)C(OCc2ccccc2)C1OCc1ccccc1 (stereo unspecified)	none (no result: APJ antag, APJ agonist)
CCc1ccc(/C=C2\SC(N3CCCC3)=NC2=O)cc1	EBI2 antag 73 | EBI2 antag conf inactive | EBI2 agonist inactive | bGal cs inactive
Cc1ccc(-c2cc3nc(-c4ccccc4)cc(NCCCO)n3n2)cc1	EBI2 antag 47 (no result: APJ antag, CCR6 antag, APJ agonist) | EBI2 antag conf inactive | EBI2 agonist inactive | bGal cs inactive
Cc1oc2c(c1C(=O)c1ccc(Cl)cc1)C(=O)C(=O)c1ccccc1-2	none (no result: APJ antag, APJ agonist)
O=C(N/N=C/c1ccc(Cl)cc1Cl)c1cccc(N2CCCC2=O)c1	none
O=C(/C=C/c1ccc(N2CCC(c3ccccc3)=N2)cc1)c1ccccc1	none (no result: CXCR6 block, EBI2 antag)
COc1ccc(NC(=O)c2ccc(C(=O)c3cc(OC)ccc3OC)cc2)cc1	EBI2 antag 48 | EBI2 antag conf inactive | EBI2 agonist inactive | bGal cs inactive
COc1ccc(N=C2C(=Nc3ccc(OC)cc3)N(c3ccc(OC)cc3)C(=S)N2c2ccccc2)cc1	EBI2 antag 63.7 | EBI2 antag conf inactive | EBI2 agonist inactive | bGal cs inactive
COc1ccc(C(=O)c2sc3nc(C)cc(-c4cccs4)c3c2N)cc1	none (no result: APJ antag, APJ agonist)
c1ccc(C2=Nc3ccccc3SC2c2nc3ccccc3[nH]2)cc1 (stereo unspecified)	none (no result: CXCR6 block, EBI2 antag, CCR6 antag)
COC(=O)c1ccc(Oc2ccc(S(=O)(=O)N3CCCCC3)cc2N)cc1	EBI2 antag 35 | EBI2 antag conf inactive | EBI2 agonist inactive | bGal cs inactive
O=C(O)c1cccc(N/N=C(\N=Nc2ccccc2)c2ccccc2)c1	none
COc1ccc(NC(=O)c2cc3ccccc3cc2OC)cc1	EBI2 antag 65 | EBI2 antag conf inactive | EBI2 agonist inactive | bGal cs inactive
O=C(COc1ccc(F)cc1)N1CCC(c2ccccc2)C1 (stereo unspecified)	EBI2 antag 56.7 | EBI2 antag conf inactive | EBI2 agonist inactive | bGal cs inactive
O=C(CSc1ccc(Cl)cc1)N1CCN(c2ncc(C(F)(F)F)cc2Cl)CC1	EBI2 antag 83.9 | EBI2 antag conf 70.1 | EBI2 agonist inactive | bGal cs inactive
O=C(c1ccccn1)N1CC=C(c2ccccc2)CC1	none (no result: APJ antag, APJ agonist)
CCOC(=O)/C(=C\c1ccc(N2CCC(c3ccccc3)=N2)cc1)C(C)=O	EBI2 antag 47.9 (no result: APJ antag, APJ agonist) | EBI2 antag conf 53.4 | EBI2 agonist inactive | bGal cs inactive
COc1ccc(C2=CC(=O)C[C@H](c3ccc(Cl)cc3)C2)cc1	EBI2 antag 49.8 | EBI2 antag conf 58.8 | EBI2 agonist inactive | bGal cs inactive
O=Cc1c[nH]c2ccc(S(=O)(=O)N3CCCCC3)cc12	none (no result: APJ antag, CCR6 antag, APJ agonist)
CCCCCCSc1ccc(-c2nc3ccc(C)cn3c2NC2CCCCC2)cc1	EBI2 antag 44.8 | EBI2 antag conf inactive | EBI2 agonist inactive | bGal cs inactive
COc1ccccc1/C=C/C(=O)N1CCN(S(=O)(=O)c2cccs2)CC1	none
Cc1cc(C)c(C)c(C(=O)CSc2nnc(-c3ccc4[nH]c(C)c(C)c4c3)o2)c1C	EBI2 antag 52 | EBI2 antag conf 56 | EBI2 agonist inactive | bGal cs inactive
CCOC(=O)C1(Cc2cccc(OC)c2)CCCN(Cc2cc(OC)c(O)c(OC)c2)C1 (stereo unspecified)	EBI2 antag 81.5 | EBI2 antag conf 57.7 | EBI2 agonist inactive | bGal cs inactive
Cc1cccc(OCC(=O)N2CCC3(CC2)CC(=O)c2ccccc2O3)c1	none
Cc1ccc(CNC(=O)c2ccc(COc3ccccc3)cc2)cc1	EBI2 antag 52 | EBI2 antag conf 56 | EBI2 agonist inactive | bGal cs inactive
COc1ccc(S(=O)(=O)N/N=C(/C)c2ccncc2)cc1	none
O=C(CSc1n[nH]c(=O)[nH]c1=O)Nc1ccc(C(=O)O)cc1	EBI2 antag 48.9 | EBI2 antag conf inactive | EBI2 agonist inactive | bGal cs inactive

Assay outcomes: PubChem BioAssay, Sanford-Burnham Center for Chemical Genomics
